Laboratory results from paper PMC11078046 (JBMR Plus, 2024).

Key:
[1] = humans, given intravenously; cited from earlier work
[2] = system: thyroparathyroidectomized (TPTx) rats; test: TPTx rat 28-day efficacy study; format: in vivo, Sprague–Dawley rats; settings: daily SC 10 nmol/kg
Summary of the method: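 Female thyroparathyroidectomised Crl-CD SD rats, 215–290 g, randomised on baseline serum calcium and body weight after 9 days of acclimation. Daily SC dosing in PBS (1 mL/kg) for 28 days. Jugular serum taken in two alternating cohorts on days 1, 12 and 27 at 0, 2, 6, 10 and 24 h, run on a Hitachi 7180 analyser (n = 5/cohort). Urine n = 10/group. Distal femur BMD by pQCT, n = 10/group.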

[3] = system: thyroparathyroidectomized (TPTx) rats; test: TPTx rat 7-day efficacy study; format: in vivo, Sprague–Dawley rats
Summary of the method: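 Female TPTx SD rats, 250–300 g, randomised on baseline calcium and weight (n = 12). Daily SC dosing in PBS (1 mL/kg) for 7 days. Day-1 jugular serum drawn from two cohorts at 0, 2, 6, 10, 18 and 24 h; calcium and phosphate measured on a Hitachi 7180. Predose serum on days −6, 4 and 7 assayed by osteocalcin, PINP and CTX-I ELISAs.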

Row | Molecule | plasma half-life [1] | bone remodeling markers (osteocalcin, CTX, PINP) [2] | BMD, cortical region of the diaphysis (pQCT) ([2]; 28 days) | serum calcium ([2]; 28 days, days 1, 12, 27) | BMD, distal femur metaphysis (pQCT) ([2]; 28 days, vs TPTx: vehicle) | urinary calcium (creatinine-normalized) ([2]; days 1, 14, 27) | serum phosphate ([2]; days 12 and 27) | serum calcium, day 1 after first dose ([3]; SC 3 nmol/kg, 0–24 h) | bone formation markers osteocalcin and PINP ([3]; daily SC 3 nmol/kg, serum, days 4 and 7) | serum phosphate, days 4 and 7 ([3]; daily SC 3 nmol/kg, three timepoints)
1 | PTH: endogenous human polypeptide, 84 amino acids in length | less than 10 min |  |  |  |  |  |  |  |  | 
2 | PTH(1-84): Recombinant human PTH(1-84), Natpara (Takeda); native parathyroid hormone comparator (protein, UniProt P01270 32-115, looked up, Parathyroid hormone) Parathyroid hormone: SVSEIQLMHNLGKHLNSMERVEWLRKKLQDVHNFVALGAPLAPRDAGSQRPRKKEDNVLVESHEKSLGEADKADVNVLTKAKSQ |  | increased serum concentrations of osteocalcin and CTX, but had only minimal effect on PINP | small but statistically significant decrease in BMD | no increase or only small increases in serum calcium | unchanged or slightly increased | not significantly increased | much smaller decrease in serum phosphate | unaffected | only induced a small increase | only transiently lower serum phosphate at the 2 h timepoints
